Measured values as given in ChEMBL document CHEMBL5329156, “Discovery and development of novel substituted monohydrazides as potent antifungal agents” (RSC Med Chem, 2023).
In brackets after ≈: the same amount, converted by molar mass.

Assays:
[1] = test system: J774.A1; experiment: Cytotoxicity against J774A.1 cells assessed as reduction in cell viability at 31.3 microg/ml; type: toxicity, cell-based; conditions: mouse, dose 31.3 µg/ml
Procedure, shortened: (§1)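 Cells in DMEM with 10% FBS and 1% Pen/Strep, seeded at 10,000 cells/well and held overnight at 37 °C, 5% CO2. Compounds added at final 31.3-0.12 µg/mL (0.05% DMSO vehicle) for 24 h. Resazurin then added for 6 h; fluorescence read at ex 560/em 590. Triton X-100 1% as positive control; values normalized to vehicle. Run in quadruplicate.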

[2] = test system: HEK293; experiment: Cytotoxicity against human HEK-293 cells assessed as reduction in cell viability at 31.3 microg/ml; type: toxicity, cell-based; conditions: dose 31.3 µg/ml; procedure, shortened: as §1
[3] = test system: Candida albicans; experiment: Antifungal activity against Candida albicans ATCC 10231 assessed as fungal growth inhibition by double dilution method; type: functional
Procedure, shortened: (§2)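 Broth microdilution after CLSI M27-A3/M38-A2 with minor changes. Single colony grown overnight in YPD at 35 °C, 200 rpm. Compound final range 0.06-31.3 µg/mL; incubated 48 h at 35 °C.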

[4] = test system: Candida albicans; experiment: Antifungal activity against Candida albicans ATCC 64124 assessed as fungal growth inhibition by double dilution method; type: functional
Procedure, shortened: (§3)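 Broth microdilution after CLSI M27-A3/M38-A2 with minor modifications. A single colony was grown overnight in YPD at 35 °C with shaking at 200 rpm. Cells were mixed 1:1 with compound (final 0.06-31.3 µg/mL, from DMSO stocks) and incubated 48 h at 35 °C.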

[5] = test system: Candida albicans; experiment: Antifungal activity against itraconazole/fluconazole susceptible Candida albicans ATCC MYA-2876 assessed as fungal growth inhibition by double dilution method; type: functional; procedure, shortened: as §3
[6] = test system: Candida albicans; experiment: Antifungal activity against itraconazole/fluconazole resistant Candida albicans ATCC 90819 assessed as fungal growth inhibition by double dilution method; type: functional; procedure, shortened: as §3
[7] = test system: Candida albicans; experiment: Antifungal activity against itraconazole/fluconazole susceptible Candida albicans ATCC MYA-2310 assessed as fungal growth inhibition by double dilution method; type: functional; procedure, shortened: as §3
[8] = test system: Candida albicans; experiment: Antifungal activity against itraconazole/fluconazole resistant Candida albicans ATCC MYA-1237 assessed as fungal growth inhibition by double dilution method; type: functional; procedure, shortened: as §3
[9] = test system: Candida albicans; experiment: Antifungal activity against itraconazole/fluconazole resistant Candida albicans ATCC MYA-1003 assessed as fungal growth inhibition by double dilution method; type: functional; procedure, shortened: as §3
[10] = test system: Nakaseomyces glabratus; experiment: Antifungal activity against Candida glabrata ATCC 2001 assessed as fungal growth inhibition by double dilution method; type: functional; procedure, shortened: as §2
[11] = test system: Pichia kudriavzevii; experiment: Antifungal activity against Pichia kudriavzevii ATCC 6258 assessed as fungal growth inhibition by double dilution method; type: functional; procedure, shortened: as §2
[12] = test system: Nakaseomyces glabratus; experiment: Antifungal activity against Candida glabrata ATCC 22019 assessed as fungal growth inhibition by double dilution method; type: functional; procedure, shortened: as §2
[13] = test system: [Candida] auris; experiment: Antifungal activity against Candida auris AR Bank # 0384 assessed as fungal growth inhibition by double dilution method; type: functional; conditions: Candidozyma auris; procedure, shortened: as §2
[14] = test system: [Candida] auris; experiment: Antifungal activity against Candida auris AR Bank # 0390 assessed as fungal growth inhibition by double dilution method; type: functional; conditions: Candidozyma auris; procedure, shortened: as §2
[15] = test system: Cryptococcus neoformans; experiment: Antifungal activity against Cryptococcus neoformans ATCC MYA-895 assessed as fungal growth inhibition by double dilution method; type: functional; procedure, shortened: as §2
[16] = test system: Aspergillus terreus; experiment: Antifungal activity against Aspergillus terreus ATCC MYA-3633 assessed as fungal growth inhibition by double dilution method; type: functional
[17] = test system: Aspergillus fumigatus; experiment: Antifungal activity against Aspergillus fumigatus NRRL 163 assessed as fungal growth inhibition by double dilution method; type: functional
[18] = test system: Aspergillus flavus; experiment: Antifungal activity against Aspergillus flavus ATCC MYA-3631 assessed as fungal growth inhibition by double dilution method; type: functional
[19] = test system: Aspergillus nidulans; experiment: Antifungal activity against Aspergillus nidulans ATCC 38163 assessed as fungal growth inhibition by double dilution method; type: functional
[20] = test system: Aspergillus fumigatus; experiment: Antifungal activity against Aspergillus fumigatus NRRL 5109 assessed as fungal growth inhibition by double dilution method; type: functional
[21] = test system: Aspergillus fumigatus; experiment: Antifungal activity against Aspergillus fumigatus NRRL 6113 assessed as fungal growth inhibition by double dilution method; type: functional
[22] = test system: [Candida] auris; experiment: Antifungal activity against Candida auris AR Bank # 381 assessed as fungal growth inhibition by double dilution method; type: functional; conditions: Candidozyma auris; procedure, shortened: as §2
[23] = test system: [Candida] auris; experiment: Antifungal activity against Candida auris AR Bank # 382 assessed as fungal growth inhibition by double dilution method; type: functional; conditions: Candidozyma auris; procedure, shortened: as §2
[24] = test system: [Candida] auris; experiment: Antifungal activity against Candida auris AR Bank # 383 assessed as fungal growth inhibition by double dilution method; type: functional; conditions: Candidozyma auris; procedure, shortened: as §2
[25] = test system: [Candida] auris; experiment: Antifungal activity against Candida auris AR Bank # 384 assessed as fungal growth inhibition by double dilution method; type: functional; conditions: Candidozyma auris; procedure, shortened: as §2
[26] = test system: [Candida] auris; experiment: Antifungal activity against Candida auris AR Bank # 385 assessed as fungal growth inhibition by double dilution method; type: functional; conditions: Candidozyma auris; procedure, shortened: as §2
[27] = test system: [Candida] auris; experiment: Antifungal activity against Candida auris AR Bank # 386 assessed as fungal growth inhibition by double dilution method; type: functional; conditions: Candidozyma auris; procedure, shortened: as §2
[28] = test system: [Candida] auris; experiment: Antifungal activity against Candida auris AR Bank # 387 assessed as fungal growth inhibition by double dilution method; type: functional; conditions: Candidozyma auris; procedure, shortened: as §2
[29] = test system: [Candida] auris; experiment: Antifungal activity against Candida auris AR Bank # 388 assessed as fungal growth inhibition by double dilution method; type: functional; conditions: Candidozyma auris; procedure, shortened: as §2
[30] = test system: [Candida] auris; experiment: Antifungal activity against Candida auris AR Bank # 389 assessed as fungal growth inhibition by double dilution method; type: functional; conditions: Candidozyma auris; procedure, shortened: as §2
[31] = test system: [Candida] auris; experiment: Antifungal activity against Candida auris AR Bank # 390 assessed as fungal growth inhibition by double dilution method; type: functional; conditions: Candidozyma auris; procedure, shortened: as §2
[32] = test system: Candida duobushaemulonii; experiment: Antifungal activity against Candida duobushaemulonii AR Bank # 391 assessed as fungal growth inhibition by double dilution method; type: functional; conditions: Candidozyma duobushaemuli; procedure, shortened: as §2
[33] = test system: Candida duobushaemulonii; experiment: Antifungal activity against Candida duobushaemulonii AR Bank # 392 assessed as fungal growth inhibition by double dilution method; type: functional; conditions: Candidozyma duobushaemuli; procedure, shortened: as §2
[34] = test system: [Candida] haemuloni; experiment: Antifungal activity against Candida haemulonii AR Bank # 393 assessed as fungal growth inhibition by double dilution method; type: functional; conditions: Candidozyma haemuli; procedure, shortened: as §2
[35] = test system: Candida duobushaemulonii; experiment: Antifungal activity against Candida duobushaemulonii AR Bank # 394 assessed as fungal growth inhibition by double dilution method; type: functional; conditions: Candidozyma duobushaemuli; procedure, shortened: as §2
[36] = test system: [Candida] haemuloni; experiment: Antifungal activity against Candida haemulonii AR Bank # 395 assessed as fungal growth inhibition by double dilution method; type: functional; conditions: Candidozyma haemuli; procedure, shortened: as §2
[37] = test system: Kodamaea ohmeri; experiment: Antifungal activity against Kodamaea ohmeri AR Bank # 396 assessed as fungal growth inhibition by double dilution method; type: functional; procedure, shortened: as §2
[38] = test system: Pichia kudriavzevii; experiment: Antifungal activity against Pichia kudriavzevii AR Bank # 397 assessed as fungal growth inhibition by double dilution method; type: functional; procedure, shortened: as §2
[39] = test system: Clavispora lusitaniae; experiment: Antifungal activity against Clavispora lusitaniae AR Bank # 398 assessed as fungal growth inhibition by double dilution method; type: functional; procedure, shortened: as §2
[40] = test system: Saccharomyces cerevisiae; experiment: Antifungal activity against Saccharomyces cerevisiae AR Bank # 399 assessed as fungal growth inhibition by double dilution method; type: functional; procedure, shortened: as §2
[41] = test system: Saccharomyces cerevisiae; experiment: Antifungal activity against Saccharomyces cerevisiae AR Bank # 400 assessed as fungal growth inhibition by double dilution method; type: functional; procedure, shortened: as §2

C[C@@H](c1ncncc1F)[C@](O)(Cn1cncn1)c1ccc(F)cc1F [VORICONAZOLE]
Activity [1]: Non-Toxic | Activity [2]: Non-Toxic

C[C@@H]1[C@H](O)[C@@H](C)/C=C/C=C/C=C/C=C/C=C/C=C/C=C/[C@H](O[C@@H]2O[C@H](C)[C@@H](O)[C@H](N)[C@@H]2O)C[C@@H]2O[C@](O)(C[C@@H](O)C[C@@H](O)[C@H](O)CC[C@@H](O)C[C@@H](O)CC(=O)O[C@H]1C)C[C@H](O)[C@H]2C(=O)O [AMPHOTERICIN B]
MIC [3]: 1.95 µg/mL (≈ 2.11 µM) | MIC [4]: 1.95 µg/mL (≈ 2.11 µM) | MIC [5]: 1.95 µg/mL (≈ 2.11 µM) | MIC [6]: 0.98 µg/mL (≈ 1.06 µM) | MIC [7]: 0.98 µg/mL (≈ 1.06 µM) | MIC [8]: 1.95 µg/mL (≈ 2.11 µM) | MIC [9]: 0.98 µg/mL (≈ 1.06 µM) | MIC [10]: 0.98 µg/mL (≈ 1.06 µM) | MIC [11]: 0.98 µg/mL (≈ 1.06 µM) | MIC [12]: 0.98 µg/mL (≈ 1.06 µM) | MIC [13]: 1.95 µg/mL (≈ 2.11 µM) | MIC [14]: 1.95 µg/mL (≈ 2.11 µM) | MIC [15]: 7.8 µg/mL (≈ 8.44 µM) | MIC [16]: 3.9 µg/mL (≈ 4.22 µM) | MIC [17]: 0.98 µg/mL (≈ 1.06 µM) | MIC [18]: 31.3 µg/mL (≈ 33.9 µM) | MIC [19]: 15.6 µg/mL (≈ 16.9 µM) | MIC [20]: 0.98 µg/mL (≈ 1.06 µM) | MIC [21]: 1.95 µg/mL (≈ 2.11 µM) | MIC [22]: 0.98 µg/mL (≈ 1.06 µM) | MIC [23]: 0.98 µg/mL (≈ 1.06 µM) | MIC [24]: 1.95 µg/mL (≈ 2.11 µM) | MIC [25]: 1.95 µg/mL (≈ 2.11 µM) | MIC [26]: 1.95 µg/mL (≈ 2.11 µM) | MIC [27]: 0.98 µg/mL (≈ 1.06 µM) | MIC [28]: 0.98 µg/mL (≈ 1.06 µM) | MIC [29]: 1.95 µg/mL (≈ 2.11 µM) | MIC [30]: 1.95 µg/mL (≈ 2.11 µM) | MIC [31]: 1.95 µg/mL (≈ 2.11 µM) | MIC [32]: 7.8 µg/mL (≈ 8.44 µM) | MIC [33]: 7.8 µg/mL (≈ 8.44 µM) | MIC [34]: 15.6 µg/mL (≈ 16.9 µM) | MIC [35]: 0.98 µg/mL (≈ 1.06 µM) | MIC [36]: 3.9 µg/mL (≈ 4.22 µM) | MIC [37]: 1.95 µg/mL (≈ 2.11 µM) | MIC [38]: 0.49 µg/mL (≈ 0.53 µM) | MIC [39]: 3.9 µg/mL (≈ 4.22 µM) | MIC [40]: 15.6 µg/mL (≈ 16.9 µM) | MIC [41]: 1.95 µg/mL (≈ 2.11 µM) | Activity [1]: Non-Toxic | Activity [2]: Non-Toxic
